Data taken from ChEMBL document CHEMBL4251573, “Synthesis and biological evaluation of N-substituted 3-oxo-1,2,3,4-tetrahydro-quinoxaline-6-carboxylic acid derivatives as tubulin polymerization inhibitors” (Eur J Med Chem, 2018).
Activity calls are given as the source filed them. The calls are words filed in the database; no cut-off is given here.

What was measured:
[1] = test system: HeLa; test: Antiproliferative activity against human HeLa cells after 72 hrs by MTT assay; format: functional, cell-based
Outline: (§1)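 HeLa and SMMC-7721 cells in log phase were seeded at 4000-6000 cells/well. After 24 h, quadruplicate wells were treated with a series of concentrations for 72 h. DMSO stocks were 5 mmol/L, with final DMSO below 0.1%. MTT (10 mg/mL in PBS) was added for 4 h, medium replaced with DMSO, and OD read at 490 nm. IC50 came from at least five concentrations; mean and SD of at least three independent experiments.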

[2] = test system: SMMC-7721; test: Antiproliferative activity against human SMMC7721 cells after 72 hrs by MTT assay; format: functional, cell-based; settings: SMMC-7721, 72 h; outline: as §1
[3] = test system: K562; test: Antiproliferative activity against human K562 cells after 72 hrs by MTT assay; format: functional, cell-based; settings: K562, 72 h
Outline: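 K562 cells were grown in RPMI 1640 with 10% FBS at 37 °C in 5% CO2, then seeded at 4000-6000 cells/well. Quadruplicate wells were exposed to drug for 72 h, with final DMSO below 0.1%. After 4 h with MTT, solubilizer (10% SDS, 5% isobutyl alcohol, 0.01 M HCl) was added for 12 h, then OD read at 490 nm. IC50 came from at least five concentrations; mean and SD of at least three experiments.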

[4] = biological target: Tubulin (Homo sapiens) (UniProt P68371+Q9H4B7+P0DPH7+P68366+Q13509+Q71U36+P04350+Q3ZCM7+P07437+P68363+Q9BQE3+Q6PEY2+Q13885+Q9BVA1+Q9BUF5); test: Inhibition of tubulin (unknown origin) polymerization at 20 uM after 40 mins by fluorescence assay; format: protein-complex assay
Outline: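 Polymerization was run with a fluorescence kit. Compound, in duplicate, was warmed 1 min at 37 °C before adding cold tubulin mix (2 mg/mL tubulin, 80 mM PIPES pH 6.9, 2.0 mM MgCl2, 0.5 mM EGTA, 1.0 mM GTP, 15% glycerol). Fluorescence was read at ex 360/em 450 nm every minute for 1 h at 37 °C and scored at 40 min against 0.1% DMSO vehicle.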

[5] = species: Sus scrofa; test: Competitive binding affinity to porcine brain tubulin at 0.1 to 10 uM preincubated for 1 hr followed by colchicine addition measured after 1 hr by fluorescence assay
Outline: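 Tubulin (4 μM) in 80 mM PIPES pH 6.9, 2 mM MgCl2 and 0.5 mM EGTA was preincubated 1 h at 37 °C with 0.1, 1, 5 or 10 μM test agent, with DMSO as control. Colchicine (10 μM) was then added for another 1 h at 37 °C. Tubulin-colchicine fluorescence was read at ex 340/em 435 nm and normalized to DMSO; at least three replicates, mean ± SD.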

SMILES	IC50 [1]	IC50 [2]	IC50 [3]	inhibition [4]	Activity [5]
COc1cccc2c1C(=O)c1c(O)c3c(c(O)c1C2=O)C[C@@](O)(C(=O)CO)C[C@@H]3O[C@H]1C[C@H](N)[C@H](O)[C@H](C)O1 [DOXORUBICIN]		1.59 µM	0.89 µM		
COc1cc(CN2CC(=O)Nc3cc(C(=O)O)ccc32)cc(OC)c1OC	32.2 µM	39 µM	35.9 µM		
COc1ccc(/C=C\c2cc(OC)c(OC)c(OC)c2)cc1O [COMBRETASTATIN A4]		0.0038 µM	0.013 µM		
CC(=O)O[C@H]1C(=O)[C@@]2(C)[C@H]([C@H](OC(=O)c3ccccc3)[C@]3(O)C[C@H](OC(=O)[C@H](O)[C@@H](NC(=O)c4ccccc4)c4ccccc4)C(C)=C1C3(C)C)[C@]1(OC(C)=O)CO[C@@H]1C[C@@H]2O					inactive
COc1cc(C(=O)N2CC(=O)Nc3cc(C(=O)NC4CCCCC4)ccc32)cc(OC)c1OC	> 50 µM	40.6 µM	> 50 µM		
COc1cc(CN2CC(=O)Nc3cc(C(=O)NC4CCCCC4)ccc32)cc(OC)c1OC	41.8 µM	28 µM	42.6 µM		
COC(=O)c1ccc2c(c1)NC(=O)CN2Cc1cc(OC)c(OC)c(OC)c1	2.76 µM	2.69 µM	3.42 µM	Active	
COc1cc(C(=O)N2CC(=O)Nc3cc(C(=O)N4CCOCC4)ccc32)cc(OC)c1OC	> 50 µM	39.2 µM	> 50 µM		
CCCCNC(=O)c1ccc2c(c1)NC(=O)CN2Cc1cc(OC)c(OC)c(OC)c1	37.5 µM	39.7 µM	43 µM		

The next lines start with the values.

IC50 [1]	IC50 [2]	IC50 [3]	inhibition [4]	Activity [5]	SMILES
16.4 µM	12.5 µM	43.2 µM			COC(=O)c1ccc2c(c1)NC(=O)CN2Cc1ccc(OC)cc1
15.9 µM	7.69 µM	9.8 µM			COC(=O)c1ccc2c(c1)NC(=O)CN2C(=O)c1ccc(F)cc1
26.4 µM	37.9 µM	> 50 µM			COc1cc(C(=O)N2CC(=O)Nc3cc(C(=O)Nc4ccccc4)ccc32)cc(OC)c1OC
24.9 µM	34.4 µM	42.9 µM			COc1ccc(C(=O)N2CC(=O)Nc3cc(C(=O)Nc4ccccc4)ccc32)cc1OC
1.42 µM	1.32 µM	3 µM	Active		COC(=O)c1ccc2c(c1)NC(=O)CN2C(=O)c1ccc(OC)c(OC)c1
> 50 µM	> 50 µM	> 50 µM			CCCCNC(=O)c1ccc2c(c1)NC(=O)CN2C(=O)c1ccc(OC)c(OC)c1
34.9 µM	34.9 µM	> 50 µM			COc1ccc(C(=O)N2CC(=O)Nc3cc(C(=O)N4CCOCC4)ccc32)cc1OC
> 50 µM	43.1 µM	> 50 µM			CCCCNC(=O)c1ccc2c(c1)NC(=O)CN2C(=O)c1cc(OC)c(OC)c(OC)c1
8.28 µM	5.4 µM	7.72 µM			COC(=O)c1ccc2c(c1)NC(=O)CN2C(=O)c1ccc(OC)cc1
38.1 µM	33.2 µM	43.6 µM			COC(=O)c1ccc2c(c1)NC(=O)CN2Cc1ccc(OC)c(OC)c1
39.4 µM	9.1 µM	45.3 µM			COC(=O)c1ccc2c(c1)NC(=O)CN2C(=O)Cc1cc(OC)c(OC)c(OC)c1
